Assay results as given in ChEMBL document CHEMBL2062460, “Disubstituted thiourea derivatives and their activity on CNS: synthesis and biological evaluation” (Eur J Med Chem, 2012).
In brackets after ≈: the same amount, converted by molar mass. Activity calls are given as the source filed them. The rule behind the calls is not given here.

How the values were obtained:
[1] = tested on: Staphylococcus aureus; assay: Antibacterial activity against Staphylococcus aureus ATCC 29213 after 18 hrs by twofold serial agar dilution technique; type: functional; conditions: ATCC 29213, 18 h
Outline: (§1)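 Twofold serial agar dilution on Mueller–Hinton II agar, following CLSI guidelines. Compounds were dissolved in methanol or DMSO and tested at final agar concentrations of 3.125–400 µg/mL. Final inoculum was 10^4 CFU/mL.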

[2] = tested on: Staphylococcus aureus; assay: Antibacterial activity against methicillin-susceptible Staphylococcus aureus clinical isolate 372/09 after 18 hrs by twofold serial agar dilution technique; type: functional; conditions: clinical isolate 372/09, 18 h
Outline: (§2)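 Clinical isolates came from patients in Warsaw Medical University Hospitals and were classed as methicillin-susceptible or -resistant. MIC was determined by twofold serial agar dilution on Mueller–Hinton II agar (CLSI), 3.125–400 µg/mL in agar, with compounds in methanol or DMSO. Inoculum was 10^4 CFU/mL and plates were read after 18 h at 35 °C.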

[3] = tested on: Micrococcus luteus; assay: Antibacterial activity against Micrococcus luteus ATCC 10240 after 18 hrs by twofold serial agar dilution technique; type: functional; conditions: ATCC 10240, 18 h
[4] = tested on: Staphylococcus epidermidis; assay: Antibacterial activity against methicillin-resistant Staphylococcus epidermidis clinical isolate 341/09 after 18 hrs by twofold serial agar dilution technique; type: functional; conditions: clinical isolate 341/09, 18 h; outline: as §2
[5] = tested on: Candida parapsilosis; assay: Antifungal activity against Candida parapsilosis ATCC 22019 at 400 ug/disc after 18 hrs by disc diffusion method; type: functional, organism-based
Outline: (§3)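 Yeasts tested by disc diffusion (CLSI) on RPMI agar with 2% glucose; 9 mm paper discs bearing 400 µg compound from methanol or DMSO solution; inhibition zone diameter read after 18 h at 35 °C.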

[6] = tested on: Staphylococcus aureus; assay: Antibacterial activity against methicillin-resistant Staphylococcus aureus clinical isolate 275/08 after 18 hrs by twofold serial agar dilution technique; type: functional; conditions: clinical isolate 275/08, 18 h; outline: as §2
[7] = tested on: Pseudomonas aeruginosa; assay: Antibacterial activity against Pseudomonas aeruginosa NCTC 6749 at 400 ug/disc after 18 hrs by disc diffusion method; type: functional, organism-based
Outline: (§4)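 Disc diffusion per CLSI on Mueller–Hinton II agar; 9 mm paper discs loaded from methanol or DMSO solutions to 400 µg per disc, dried; growth inhibition zone diameter read after 18 h at 35 °C.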

[8] = tested on: Bacillus subtilis; assay: Antibacterial activity against Bacillus subtilis ATCC 6633 at 400 ug/disc after 18 hrs by disc diffusion method; type: functional; conditions: ATCC 6633, 18 h, read-out: DIZ; outline: as §4
[9] = tested on: Bacillus subtilis; assay: Antibacterial activity against Bacillus subtilis ATCC 6633 after 18 hrs by twofold serial agar dilution technique; type: functional; conditions: ATCC 6633, 18 h
[10] = tested on: Staphylococcus aureus; assay: Antibacterial activity against methicillin-susceptible Staphylococcus aureus clinical isolate 339/09 after 18 hrs by twofold serial agar dilution technique; type: functional; conditions: clinical isolate 339/09, 18 h; outline: as §2
[11] = tested on: Staphylococcus aureus; assay: Antibacterial activity against Staphylococcus aureus NCTC 4163 after 18 hrs by twofold serial agar dilution technique; type: functional; conditions: NCTC 4163, 18 h; outline: as §1
[12] = tested on: Staphylococcus epidermidis; assay: Antibacterial activity against methicillin-resistant Staphylococcus epidermidis clinical isolate 315/08 after 18 hrs by twofold serial agar dilution technique; type: functional; conditions: clinical isolate 315/08, 18 h; outline: as §2
[13] = tested on: Pseudomonas aeruginosa; assay: Antibacterial activity against Pseudomonas aeruginosa ATCC 15442 at 400 ug/disc after 18 hrs by disc diffusion method; type: functional, organism-based; outline: as §4
[14] = tested on: Escherichia coli; assay: Antibacterial activity against Escherichia coli NCTC 8196 at 400 ug/disc after 18 hrs by disc diffusion method; type: functional, organism-based; outline: as §4
[15] = tested on: Staphylococcus epidermidis; assay: Antibacterial activity against methicillin-resistant Staphylococcus epidermidis clinical isolate 316/08 after 18 hrs by twofold serial agar dilution technique; type: functional; conditions: clinical isolate 316/08, 18 h; outline: as §2
[16] = tested on: Staphylococcus epidermidis; assay: Antibacterial activity against methicillin-resistant Staphylococcus epidermidis clinical isolate 317/08 after 18 hrs by twofold serial agar dilution technique; type: functional; conditions: clinical isolate 317/08, 18 h; outline: as §2
[17] = tested on: Micrococcus luteus; assay: Antibacterial activity against Micrococcus luteus ATCC 10240 at 400 ug/disc after 18 hrs by disc diffusion method; type: functional; conditions: ATCC 10240, 18 h, read-out: DIZ; outline: as §4
[18] = tested on: Staphylococcus aureus; assay: Antibacterial activity against methicillin-susceptible Staphylococcus aureus clinical isolate 261/08 after 18 hrs by twofold serial agar dilution technique; type: functional; conditions: clinical isolate 261/08, 18 h; outline: as §2
[19] = tested on: Enterococcus hirae; assay: Antibacterial activity against Enterococcus hirae ATCC 10541 at 400 ug/disc after 18 hrs by disc diffusion method; type: functional; conditions: ATCC 10541, 18 h, read-out: DIZ; outline: as §4
[20] = tested on: Staphylococcus aureus; assay: Antibacterial activity against methicillin-resistant Staphylococcus aureus clinical isolate 357/09 after 18 hrs by twofold serial agar dilution technique; type: functional; conditions: clinical isolate 357/09, 18 h; outline: as §2
[21] = tested on: Staphylococcus epidermidis; assay: Antibacterial activity against methicillin-resistant Staphylococcus epidermidis clinical isolate 318/08 after 18 hrs by twofold serial agar dilution technique; type: functional; conditions: clinical isolate 318/08, 18 h; outline: as §2
[22] = tested on: Bordetella bronchiseptica; assay: Antibacterial activity against Bordetella bronchiseptica ATCC 4617 at 400 ug/disc after 18 hrs by disc diffusion method; type: functional, organism-based; outline: as §4
[23] = tested on: Escherichia coli; assay: Antibacterial activity against Escherichia coli ATCC 25922 at 400 ug/disc after 18 hrs by disc diffusion method; type: functional, organism-based; outline: as §4
[24] = tested on: Micrococcus luteus; assay: Antibacterial activity against Micrococcus luteus ATCC 9341 at 400 ug/disc after 18 hrs by disc diffusion method; type: functional; conditions: ATCC 9341, 18 h, read-out: DIZ; outline: as §4
[25] = tested on: Candida albicans; assay: Antifungal activity against Candida albicans ATCC 90028 at 400 ug/disc after 18 hrs by disc diffusion method; type: functional, organism-based; outline: as §3
[26] = tested on: Staphylococcus aureus; assay: Antibacterial activity against methicillin-susceptible Staphylococcus aureus clinical isolate 267/08 after 18 hrs by twofold serial agar dilution technique; type: functional; conditions: clinical isolate 267/08, 18 h; outline: as §2
[27] = tested on: Staphylococcus epidermidis; assay: Antibacterial activity against methicillin-resistant Staphylococcus epidermidis clinical isolate 342/09 after 18 hrs by twofold serial agar dilution technique; type: functional; conditions: clinical isolate 342/09, 18 h; outline: as §2
[28] = tested on: Escherichia coli; assay: Antibacterial activity against Escherichia coli ATCC 10538 at 400 ug/disc after 18 hrs by disc diffusion method; type: functional, organism-based; outline: as §4
[29] = tested on: Proteus vulgaris; assay: Antibacterial activity against Proteus vulgaris NCTC 4635 at 400 ug/disc after 18 hrs by disc diffusion method; type: functional, organism-based; outline: as §4
[30] = tested on: Staphylococcus epidermidis; assay: Antibacterial activity against methicillin-resistant Staphylococcus epidermidis clinical isolate 311/08 after 18 hrs by twofold serial agar dilution technique; type: functional; conditions: clinical isolate 311/08, 18 h; outline: as §2
[31] = tested on: Staphylococcus aureus; assay: Antibacterial activity against Staphylococcus aureus ATCC 6538 after 18 hrs by twofold serial agar dilution technique; type: functional; conditions: ATCC 6538, 18 h; outline: as §1
[32] = tested on: Staphylococcus aureus; assay: Antibacterial activity against methicillin-susceptible Staphylococcus aureus clinical isolate 367/09 after 18 hrs by twofold serial agar dilution technique; type: functional; conditions: clinical isolate 367/09, 18 h; outline: as §2
[33] = tested on: Staphylococcus epidermidis; assay: Antibacterial activity against methicillin-resistant Staphylococcus epidermidis clinical isolate 377/09 after 18 hrs by twofold serial agar dilution technique; type: functional; conditions: clinical isolate 377/09, 18 h; outline: as §2
[34] = tested on: Staphylococcus aureus; assay: Antibacterial activity against methicillin-resistant Staphylococcus aureus clinical isolate 277/08 after 18 hrs by twofold serial agar dilution technique; type: functional; conditions: clinical isolate 277/08, 18 h; outline: as §2
[35] = tested on: Staphylococcus epidermidis; assay: Antibacterial activity against methicillin-resistant Staphylococcus epidermidis clinical isolate 340/09 after 18 hrs by twofold serial agar dilution technique; type: functional; conditions: clinical isolate 340/09, 18 h; outline: as §2
[36] = tested on: Staphylococcus aureus; assay: Antibacterial activity against methicillin-resistant Staphylococcus aureus clinical isolate 325/09 after 18 hrs by twofold serial agar dilution technique; type: functional; conditions: clinical isolate 325/09, 18 h; outline: as §2

**Q.** Which MIC [1] does the source give for `S=C(Nc1ccc(I)cc1)Nc1nc[nH]n1` here?
**A.** 25 µg/mL (≈ 72.4 µM)

**Q.** And the MIC [2]?
**A.** 25 µg/mL (≈ 72.4 µM)

**Q.** And the MIC [3]?
**A.** 12.5 µg/mL (≈ 36.2 µM)

**Q.** And the MIC [4]?
**A.** 50 µg/mL (≈ 145 µM)

**Q.** And the “diameter of the inhibition zone (DIZ)” value [5]?
**A.** inactive

**Q.** What about the MIC [6] of the same compound?
**A.** 50 µg/mL (≈ 145 µM)

**Q.** What about the “diameter of the inhibition zone (DIZ)” value [7] of the same compound?
**A.** inactive

**Q.** What about the zone of inhibition at 400 µg/disc [8] of the same compound?
**A.** 18 mm

**Q.** What about the MIC [9] of the same compound?
**A.** 12.5 µg/mL (≈ 36.2 µM)

**Q.** What about the MIC [10] of the same compound?
**A.** 50 µg/mL (≈ 145 µM)

**Q.** What about the MIC [11] of the same compound?
**A.** 25 µg/mL (≈ 72.4 µM)

**Q.** What about the MIC [12] of the same compound?
**A.** 50 µg/mL (≈ 145 µM)

**Q.** What about the “diameter of the inhibition zone (DIZ)” value [13] of the same compound?
**A.** inactive

**Q.** What about the “diameter of the inhibition zone (DIZ)” value [14] of the same compound?
**A.** inactive

**Q.** What about the MIC [15] of the same compound?
**A.** 50 µg/mL (≈ 145 µM)

**Q.** What about the MIC [16] of the same compound?
**A.** 50 µg/mL (≈ 145 µM)

**Q.** What about the zone of inhibition at 400 µg/disc [17] of the same compound?
**A.** 16 mm

**Q.** And the MIC [18]?
**A.** 25 µg/mL (≈ 72.4 µM)

**Q.** What about the zone of inhibition at 400 µg/disc [19] of the same compound?
**A.** 13 mm

**Q.** What about the MIC [20] of the same compound?
**A.** 50 µg/mL (≈ 145 µM)

**Q.** What about the MIC [21] of the same compound?
**A.** 12.5 µg/mL (≈ 36.2 µM)

**Q.** What about the “diameter of the inhibition zone (DIZ)” value [22] of the same compound?
**A.** inactive

**Q.** And the “diameter of the inhibition zone (DIZ)” value [23]?
**A.** inactive

**Q.** And the zone of inhibition at 400 µg/disc [24]?
**A.** 13 mm

**Q.** And the “diameter of the inhibition zone (DIZ)” value [25]?
**A.** inactive

**Q.** What about the MIC [26] of the same compound?
**A.** 25 µg/mL (≈ 72.4 µM)

**Q.** And the MIC [27]?
**A.** 25 µg/mL (≈ 72.4 µM)

**Q.** And the “diameter of the inhibition zone (DIZ)” value [28]?
**A.** inactive

**Q.** And the “diameter of the inhibition zone (DIZ)” value [29]?
**A.** inactive

**Q.** What about the MIC [30] of the same compound?
**A.** 50 µg/mL (≈ 145 µM)

**Q.** What about the MIC [31] of the same compound?
**A.** 25 µg/mL (≈ 72.4 µM)

**Q.** And the MIC [32]?
**A.** 25 µg/mL (≈ 72.4 µM)

**Q.** And the MIC [33]?
**A.** 25 µg/mL (≈ 72.4 µM)

**Q.** And the MIC [34]?
**A.** 25 µg/mL (≈ 72.4 µM)

**Q.** And the MIC [35]?
**A.** 25 µg/mL (≈ 72.4 µM)

**Q.** And the MIC [36]?
**A.** 25 µg/mL (≈ 72.4 µM)
